# Screening data: PubChem BioAssay, The Scripps Research Institute Molecular Screening Center
# CHRM4 antagonist: CHRM4 antagonism in calcium assay; P08173; CHO-hM4 cells, ACh EC80, Fluo-8 calcium fluorescence; inhibition, % at 3 µM; 360,000 tested, 0.73% active; AID 624125;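 active = inhibition above its plate's cutoff, the mean inhibition of sample wells plus 3 SD, cut at about 27% in these data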;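 note: 0% = acetylcholine EC80 with DMSO and 100% = DMSO without agonist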
# CHRM5 antagonist: antagonists of human muscarinic M5 receptor (CHRM5); inhibition, % at 3 µM; AID 624040; CHO-hM5 cells, Fluo-8 calcium fluorescence, ACh EC80; 360,000 tested, 0.59% active; P08912;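 active = inhibition above a per-plate cutoff, the mean of that plate's test compounds plus 3 SD, cut at about 27% in these data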;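 note: 0% = acetylcholine EC80 with DMSO and 100% = DMSO without agonist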
# Target sequence (P08912 whole entry, looked up): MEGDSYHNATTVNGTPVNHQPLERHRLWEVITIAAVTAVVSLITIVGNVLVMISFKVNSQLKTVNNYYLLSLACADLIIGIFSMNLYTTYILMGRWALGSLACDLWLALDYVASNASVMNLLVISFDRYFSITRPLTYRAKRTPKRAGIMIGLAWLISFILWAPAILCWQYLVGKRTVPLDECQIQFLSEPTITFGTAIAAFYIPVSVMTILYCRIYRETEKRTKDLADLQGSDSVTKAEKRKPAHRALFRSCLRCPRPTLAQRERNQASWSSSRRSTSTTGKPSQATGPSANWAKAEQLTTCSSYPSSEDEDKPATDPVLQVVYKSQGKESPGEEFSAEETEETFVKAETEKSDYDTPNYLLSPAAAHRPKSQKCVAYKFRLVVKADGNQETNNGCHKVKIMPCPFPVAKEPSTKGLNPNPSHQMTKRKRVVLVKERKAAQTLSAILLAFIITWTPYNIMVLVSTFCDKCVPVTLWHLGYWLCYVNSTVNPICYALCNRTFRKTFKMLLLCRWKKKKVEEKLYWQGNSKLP
# CHRM5 agonist: agonists of human muscarinic M5 receptor (CHRM5) | activation, % at 3 µM | P08912 | CHO-K1 hM5 cells, Fluo-8 calcium fluorescence; 0% DMSO wells, 100% maximal acetylcholine response | AID 624037 | 360,000 tested, 0.19% active;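 active = activation above the run's mean over test compounds plus 3 SD, cut at about 23% in these data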;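 note: signal is peak over basal fluorescence ratio across the kinetic read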
# CHRM5 PAM: positive allosteric modulators of human muscarinic M5 receptor; AID 624038; CHO-K1 hM5, Fluo-8 calcium, ACh EC20 PAM; 0% = ACh EC20, 100% = ACh EC100; activation, % at 3 µM; 360,000 tested, 0.3% active; P08912;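 active = activation above the run cutoff, the mean activation of all test compounds plus 3 SD, cut at about 18% in these data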
#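 Assay system: CHO-K1 hM5 cells. Also added: acetylcholine at EC20 concentration, added after compound. Dosing: 3 µM, single dose. Times: compound preincubation 140 s before EC20 acetylcholine addition. Signal: Fluo-8 calcium fluorescence. Measure: % activation relative to EC20 and EC100 ACh responses. Repeats: singlicate, one well per test compound.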
# M4 PAM: potentiates acetylcholine response at human M4 receptor; activation, % at 3 µM; P08173; AID 624126; CHO-K1 hM4/Gqi5, Fluo-8 calcium fluorescence, ACh EC20; 0% = ACh EC20, 100% = maximal ACh; 360,000 tested, 0.4% active;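 active = activation above its plate's cutoff, the mean activation of sample wells plus 3 SD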
# CHRM4 agonist: CHRM4 agonism in calcium assay | P08173 | CHO-K1 hM4/Gqi5, Fluo-8 calcium fluorescence; vehicle 0%, full acetylcholine response 100% | activation, % at 3 µM | 360,000 tested, 0.14% active | AID 624127;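 active = activation above the run mean over all test wells plus 3 SD, cut at about 32% in these data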;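 note: peak over basal fluorescence ratio per well then scaled between controls; 0% = DMSO wells and 100% = acetylcholine at EC100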
# Numbers without * were called inactive; ! = not active in a repeat. The list is not random: actives were taken first. Their share in the collection is about 1.8%.
SMILES,CHRM4 antagonist,CHRM5 antagonist,CHRM5 agonist,CHRM5 PAM,M4 PAM,CHRM4 agonist
O=C(O)C(O)(c1ccccc1)C1CCCCC1 (configuration not stated),-8.3,3.2,-1.6,4.4,12.3,1.6
COc1ccc(-c2cc(-c3ccccc3)[n+](C)c(-c3ccccc3)c2)cc1,10.4,22.9,-9.9,-9.7,-7.8,0.5
CCOP(=O)(/C=C(\Cl)c1ccccc1)C(O)c1ccc(F)cc1 (configuration not stated),-2.7,3.6,-3.1,1.9,-6.0,0.6
COc1cc(C(=O)OC2C[C@H]3CC[C@@H](C2)N3C)ccc1O (some centres not stated),3.5,1.2,-7.5,-0.4,-3.8,-0.4
O=c1c2ccccc2nc(-c2ccccc2)n1-c1ccncc1,8.4,-2.0,1.2,-3.6,4.2,2.0
CN1CCCC1C(O)(c1ccccc1)c1ccccc1 (configuration not stated),1.3,7.0,-6.4,-20.5,-2.5,1.1
O=c1[nH]c2ccccc2n1C1CCN(C(c2nnnn2Cc2ccccc2)C2CC2)CC1 (configuration not stated),28.7*,23.7,13.6,-18.2,-13.3,24.2
CSCCC(c1nnnn1Cc1ccccc1)N1CCC(n2c(=O)[nH]c3ccccc32)CC1 (configuration not stated),22.7,6.6,30.3*,-11.5,-14.8,23.3
CN1Cc2cnnn2-c2ccccc2C1c1ccccc1 (configuration not stated),12.4,-1.1,-0.7,-3.2,1.1,0.9
Cc1ccccc1NC(=O)NCCN1CC1,-7.8,24.8,-6.8,-9.8,1.8,0.9
CC(C)(C)c1ccc(C(=O)C2CCCN(C3CCC3)C2)cc1 (configuration not stated),32.0*,5.5,-15.2,-1.1,-24.3,2.3
CCOC(C(=O)OCC(O)CN(CC)CC)(c1ccccc1)c1ccccc1 (configuration not stated),8.0,-0.9,-12.7,-9.5,-3.3,1.5
CC1(C)C[C@H]2C=C(C=O)[C@]3(C=O)C[C@]3(C)[C@H]2C1,35.2*,-3.4,7.9,13.2,-12.8,3.1
CC(C)=CCN1CC[C@@]2(C)c3cc(O)ccc3CC1C2C (some centres not stated),34.1*,25.3,-6.5,-22.6,-16.2,1.0
Clc1ccc2c(c1)C(OC1CN3CCC1CC3)c1ccccc1CS2 (configuration not stated),99.1*,99.0*,-2.5,-17.8,-41.8,15.7
CCC[N+]12CCC(CC1)C(C(O)(c1ccccc1)c1ccccc1)C2 (configuration not stated),10.0,28.2*,-18.0,-34.4,-53.5,0.1
O=C(COc1ccc(Cl)cc1)N(c1ccccc1Cl)C1CN2CCC1CC2 (configuration not stated),10.8,12.2,-19.0,-31.5,-38.6,6.0
O=c1[nH]c2ccccc2n1C1CCN(C(CCc2ccccc2)c2nnnn2Cc2ccccc2)CC1 (configuration not stated),21.1,6.0,8.8,-14.3,-8.0,19.5
CCN1CCN(c2cn[nH]c(=O)c2Cl)CC1,2.8,0.5,-6.6,-1.4,3.8,1.3
Nc1ccc(CC(N)c2csc(Nc3ncccn3)n2)cc1 (configuration not stated),-7.2,2.9,-0.8,-8.0,10.0,0.1
C[C@]12CC[C@H](OS(=O)(=O)O)CC1=CC[C@@H]1[C@@H]2CC[C@]2(C)C(=O)CC[C@@H]12,71.4*!,3.3,-0.3,-3.2,-1.0,-0.1
CSCCC(c1nnnn1Cc1ccccc1)N1CCC2(CC1)C(=O)NCN2c1ccccc1 (configuration not stated),1.6,-1.2,44.1*,0.2,-13.6,25.0
